SMILES strings stand for the structures. Active and inactive are the calls of the source. The rule behind the calls is not given here. Bounds are passed on as bounds.

The test system of one assay is Candida albicans. The assay can be described thus: Antimicrobial activity against Candida albicans F5 by twofold serial dilution method. The format is functional.
In assay [1] the target is T1, Quinolone resistance protein NorA (Staphylococcus aureus) (UniProt P0A0J7).
T1 sequence (whole entry): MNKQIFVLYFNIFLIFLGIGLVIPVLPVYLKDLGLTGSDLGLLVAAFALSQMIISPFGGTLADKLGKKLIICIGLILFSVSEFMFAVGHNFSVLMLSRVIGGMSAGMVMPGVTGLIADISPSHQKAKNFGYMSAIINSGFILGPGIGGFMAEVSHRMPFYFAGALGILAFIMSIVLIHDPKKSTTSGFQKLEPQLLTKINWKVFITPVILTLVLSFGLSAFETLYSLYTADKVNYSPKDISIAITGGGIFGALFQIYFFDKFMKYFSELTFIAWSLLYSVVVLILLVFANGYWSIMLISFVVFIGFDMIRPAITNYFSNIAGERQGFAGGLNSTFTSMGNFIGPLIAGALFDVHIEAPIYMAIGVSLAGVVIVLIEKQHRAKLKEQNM
The assay can be described thus: Inhibition of NorA efflux pump in wild-type Staphylococcus aureus 8325-4 assessed as fold reduction of berberine MIC at 56 uM by twofold serial dilution method. The procedure, abridged: (§1)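 Checkerboard assay in 96-well plates. Berberine is diluted 2-fold from 30 to 0.5 µg/mL (89-1.5 µM) across rows, and plant compound from 15 to 0.015 µg/mL across columns, with single-agent dilution series on each plate. Inoculum 5 × 10⁶ CFU/mL, 24 h at 37 °C, growth read at A600. Result is the fold reduction in berberine MIC.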

The next assay relates to Enterococcus faecalis. The assay can be described thus: Antimicrobial activity against Enterococcus faecalis V583 by twofold serial dilution method. The format is functional.
Assay [2] relates to Staphylococcus aureus. The assay can be described thus: Inhibition of MDR protein in wild-type Staphylococcus aureus 8325-4 assessed as potentiation of antimicrobial activity of berberine after 18 hrs by twofold serial dilution method.
The test system of another assay is Saccharomyces cerevisiae. The assay can be described thus: Antimicrobial activity against Saccharomyces cerevisiae BY4742 by twofold serial dilution method. Format: functional.
In assay [3] the target is T1, Quinolone resistance protein NorA (Staphylococcus aureus). The assay can be described thus: Inhibition of NorA efflux pump in Staphylococcus aureus K2361 mutant overexpressing NorA assessed as potentiation of berberine-induced antimicrobial activity at 56 uM by twofold serial dilution method. The essentials:
as §1

Assay [4] relates to Staphylococcus aureus. The assay can be described thus: Antimicrobial activity against wild-type Staphylococcus aureus 8325-4 by twofold serial dilution method. The format is functional.
In a further assay the test system is Escherichia coli. The assay can be described thus: Antimicrobial activity against wild-type Escherichia coli K12 by twofold serial dilution method. Format: functional.
Another assay relates to Pseudomonas aeruginosa. The assay can be described thus: Antimicrobial activity against Pseudomonas aeruginosa PA14 by twofold serial dilution method. Format: functional.
The target of assay [5] is T1, Quinolone resistance protein NorA (Staphylococcus aureus). The assay can be described thus: Inhibition of NorA efflux pump in Staphylococcus aureus K1758 mutant assessed as fold reduction of berberine MIC at 56 uM by twofold serial dilution method. The essentials: as §1
Assay [6] shares this target. The assay can be described thus: Inhibition of NorA efflux pump in Staphylococcus aureus K2361 mutant overexpressing NorA assessed as potentiation of berberine-induced antimicrobial activity at 48 uM by twofold serial dilution method. The essentials:
as §1

For assay [7], the system named is Staphylococcus aureus. The assay can be described thus: Antimicrobial activity against Staphylococcus aureus K2361 mutant overexpressing NorA. The format is functional.
Assay [8] relates to Staphylococcus aureus. The assay can be described thus: Antimicrobial activity against wild-type Staphylococcus aureus 8325-4. The format is functional. The procedure, abridged:
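Wild-type S. aureus 8325-4 grown in Mueller-Hinton broth and inoculated at 10⁵ cells/mL. Test compound serially diluted 2-fold from 50 µg/mL ([…]). Incubated 18 h at 37 °C. Growth read as absorbance at 600 nm. Triplicate, following NCCLS recommendations.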

In assay [9] the test system is Staphylococcus aureus. The assay can be described thus: Antimicrobial activity against NorA knockout Staphylococcus aureus K1758 mutant. Format: functional.
The target in assay [10] is T1, Quinolone resistance protein NorA (Staphylococcus aureus). The assay can be described thus: Inhibition of NorA efflux pump in wild-type Staphylococcus aureus 8325-4 assessed as fold reduction of berberine MIC at 42 uM by twofold serial dilution method. The procedure, abridged: as §1
For assay [11] the target is unchanged. The assay can be described thus: Inhibition of NorA efflux pump in Staphylococcus aureus K2361 mutant overexpressing NorA assessed as potentiation of berberine-induced antimicrobial activity at 42 uM by twofold serial dilution method. The essentials:
as §1

For assay [12] the target is unchanged. The assay can be described thus: Inhibition of NorA efflux pump in wild-type Staphylococcus aureus 8325-4 assessed as fold reduction of berberine MIC at 48 uM by twofold serial dilution method. The essentials: as §1
Assay [13] has the same target. The assay can be described thus: Inhibition of NorA efflux pump in Staphylococcus aureus K1758 mutant assessed as fold reduction of berberine MIC at 48 uM by twofold serial dilution method. The procedure, abridged:
as §1

As for `COc1ccc2c(c1)O[C@@H]1c3ccc(O)cc3OC[C@H]21`, the MIC against Candida albicans, with Enterococcus faecalis, against Saccharomyces cerevisiae, against Staphylococcus aureus [4], against Escherichia coli and in the assay on Pseudomonas aeruginosa was > 140 µM each time. For the same compound, the fold change (FC) in assay [1] and in assay [5] was 4 throughout. Moreover, the result in the assay on Staphylococcus aureus [2] was Active. For the same compound, the result in [3] was inactive.
On to `COc1ccc2c(c1)O[C@@H]1c3ccc(OC)c(O)c3OC[C@H]21`, for which the MIC with Candida albicans, in the assay on Enterococcus faecalis, in the assay on Saccharomyces cerevisiae, against Staphylococcus aureus [4], against Escherichia coli and against Pseudomonas aeruginosa was > 140 µM each time. In the assay with Staphylococcus aureus [2], the result was inactive.
Turning to `COc1ccc(-c2coc3cc(O)c(OC)cc3c2=O)c(O)c1`, the MIC with Candida albicans, against Enterococcus faecalis, in the assay with Saccharomyces cerevisiae, against Staphylococcus aureus [4], in the assay on Escherichia coli and in the assay with Pseudomonas aeruginosa was > 140 µM in each case. The result with Staphylococcus aureus [2] was Active. Moreover, the outcome in assay [6] was inactive.
In the case of `COc1ccc2cc3[n+](cc2c1OC)CCc1cc2c(cc1-3)OCO2` [BERBERINE CHLORIDE], the values for the MIC in the assay on Staphylococcus aureus [7], with Staphylococcus aureus [8] and against Staphylococcus aureus [9] were > 1490 µM, 372 µM and 89 µM, respectively.
As for `COc1cc(OC(C)=O)ccc1-c1oc2cc3c(cc2c1C=O)OCO3` [SPINOSAN A ACETATE], in assay [10], the fold change (FC) came out at 62. Besides, the minimal inhibitory concentration (MIC) with Candida albicans, in the assay with Enterococcus faecalis, in the assay with Saccharomyces cerevisiae, in the assay with Staphylococcus aureus [4], against Escherichia coli and against Pseudomonas aeruginosa was > 140 µM in each case. Moreover, the outcome (with Staphylococcus aureus [2]; in assay [11]) was Active.
As for `COc1cc(O)ccc1-c1oc2cc3c(cc2c1C=O)OCO3` [SPINOSAN A], the MIC in the assay with Candida albicans, in the assay with Enterococcus faecalis, against Saccharomyces cerevisiae, in the assay with Staphylococcus aureus [4], against Escherichia coli and against Pseudomonas aeruginosa was > 140 µM in each case. In addition, in the assay on Staphylococcus aureus [2], the result was Active. The fold change (FC) in assay [12] is 8; in [13], 15. Moreover, the result in assay [6] was inactive.
On to `COc1ccc2c(C=O)c(-c3ccc(O)cc3OC)oc2c1` [SPINOSAN B], for which the minimal inhibitory concentration (MIC) against Candida albicans, in the assay on Enterococcus faecalis, in the assay with Saccharomyces cerevisiae, against Staphylococcus aureus [4], with Escherichia coli and against Pseudomonas aeruginosa was > 140 µM throughout. Further, the result in the assay with Staphylococcus aureus [2] was inactive.
